Only some compounds are listed: those with a hit (about 1.9% of all), similar ones and a draw of the others.
Rtt109 Vps75: blocks Candida albicans Rtt109/Vps75 acetyltransferase activity; Q5AAJ8; purified Rtt109/Vps75, ThioGlo CoA-SH fluorescence, 4 h; inhibition, % at 34.9 µM; 330,000 tested, 0.16% active; AID 540336;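 active = inhibition of at least 50% in every replicate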
SR-BI DiI-HDL act: SR-BI HDL lipid transfer activation | CHO ldlA[mSR-BI] cells, DiI-HDL uptake fluorescence, 3 h; 100 = double the neutral-control signal | activation, % at 12.5 µM | 320,000 tested, 0.096% active | AID 504775;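 active = mean replicate activation of at least 60% and every replicate at or above 60%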;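 also: 0% = median plate neutral-control signal and 100% = twice that signal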
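Test system: SR-BI-overexpressing, LDLR-lacking CHO cells. Measured by: DiI fluorescence, bottom read. Medium: Ham's F12 with 0.5% BSA, HEPES 25 mM, pH 7.4. Timing: 3 h uptake period with compound, 37 °C.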
PglD inh: inhibitors of Campylobacter jejuni PglD acetyltransferase. purified PglD enzyme, DTNB colorimetric CoA detection. inhibition, % at 12.5 µM. 360,000 tested, 0.098% active; in the data active = inhibition above about 16%, passing the limit was not always enough
Glyco luc inh: N-linked glycosylation inhibition; D54 ERlucT glycosylation luciferase reporter, 24 h; percent of 100 nM tunicamycin response; reporter increase, % at 12.5 µM; 360,000 tested, 0.23% active; AID 588692;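 active = mean luciferase reporter signal, scaled so untreated is 0 and the glycosylation-blocking control 100, at or above a set limit in every replicate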;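 also: luciferase carries N-glycosylation sites so blocking glycosylation raises the light; 0% = median of neutral control wells and 100% = median of 100 nM tunicamycin wells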
HIV Env fusion: blocks HIV Env-driven cell-cell fusion; HeLa-JRFL Env/CEM21 cell fusion, luciferase; inhibition, % at 12.3 µM; 360,000 tested, 1.1% active;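 active = mean replicate inhibition score of at least 50 and every replicate individually at or above 50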;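 also: 0% = plate neutral controls and 100% = maraviroc near 300 nM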
SR-BI DiI inh: inhibitors of mouse SR-BI mediated HDL lipid uptake; inhibition, % at 12.5 µM; 320,000 tested, 0.96% active; ldlA[mSR-BI] CHO cells, DiI-HDL uptake fluorescence, 3 h; AID 488896;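 active = mean replicate inhibition of at least 70% and a set share of replicates each scoring 70 or more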;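 also: 0% = median of neutral control wells and 100% = median of positive control wells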
Target sequence (Q61009 whole entry, looked up): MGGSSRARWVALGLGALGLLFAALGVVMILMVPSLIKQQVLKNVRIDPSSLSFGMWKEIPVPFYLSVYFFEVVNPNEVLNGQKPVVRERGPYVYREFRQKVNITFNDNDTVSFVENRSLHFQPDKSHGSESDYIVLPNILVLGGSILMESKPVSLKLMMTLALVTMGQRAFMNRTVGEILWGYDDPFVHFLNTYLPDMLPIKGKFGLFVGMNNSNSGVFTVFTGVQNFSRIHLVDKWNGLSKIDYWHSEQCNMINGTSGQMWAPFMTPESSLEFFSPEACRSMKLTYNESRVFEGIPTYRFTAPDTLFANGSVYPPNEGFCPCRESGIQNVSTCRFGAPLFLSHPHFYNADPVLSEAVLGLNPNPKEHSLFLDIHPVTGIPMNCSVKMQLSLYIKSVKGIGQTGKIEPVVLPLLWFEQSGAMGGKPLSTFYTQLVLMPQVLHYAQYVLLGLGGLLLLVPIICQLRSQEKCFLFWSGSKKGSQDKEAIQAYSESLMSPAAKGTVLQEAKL
Starred values were filed as active, the others as inactive; x = no result shown; [ ] = remark or other dose.

SMILES | Rtt109 Vps75 | SR-BI DiI-HDL act | PglD inh | Glyco luc inh | HIV Env fusion | SR-BI DiI inh
CO[C@@H]1CN(C)C(=O)c2cc(NC(=O)C3CCOCC3)ccc2OC[C@H](C)N(Cc2nccs2)C[C@@H]1C | x | x | 2.2 | x | x | x
O=C(C[C@@H]1CC[C@H]2[C@@H](COC[C@H](O)CN2Cc2cccc(Cl)c2)O1)NCC1CCCCC1 | x | x | 2.1 | x | 31.1[16.7 µM] | x
CCCNC(=O)c1cc(-c2ccco2)on1 | -4.7 | 20.0 | 0.7 | 81.2* | -343.5 | -20.0
CN1[C@@H]2Cn3c(ccc(-c4ccc(F)cc4)c3=O)[C@H]1[C@@H](C(=O)Nc1nccs1)[C@@H]2CO | x | x | 3.5 | x | x | x
Cc1cc(NC(=O)c2cc3cccc([N+](=O)[O-])c3[nH]2)ccc1F | -5.6 | -77.4 | -2.5 | -4.0 | -122.2 | 77.4*
COc1cc(OC)cc(C(=O)Nc2cccc(NC(C)=O)c2)c1 | 19.6 | -25.4 | 4.3 | 2.8 | -75.3 | 25.4
CCc1nc2ccccc2c(C(=O)OCC(=O)Nc2cccc(S(=O)(=O)N3CCOCC3)c2)c1C | 19.9 | -8.5 | -4.6 | 0.8 | 99.6* | 8.5
COc1ccc2c(c1)[C@@H]1[C@H](CO2)[C@H](c2ccccc2)[C@]2(C)C(=O)Nc3ccc(C)cc3C(=O)N12 | 6.8 | 2.1 | -0.5 | 34.0* | x | -2.1
COc1ccccc1NC(=O)Nc1ccc2c(c1)C(=O)N(C)C[C@@H](OC)[C@H](C)CN(C)[C@@H](C)CO2 | x | x | 1.4 | x | 3.1[16.7 µM] | x
CCN(CC)c1ccc(NC(=O)c2ccc3c(c2)c(C)c(C)n3C)cc1 | -5.2 | -89.9 | x | 0.4 | -53.3 | 90.0*
CCC(C)C(=O)Nc1nc(C)c(-c2csc(Nc3ccc(Cl)cc3)n2)s1 (stereo not given) | 1.3 | -77.7 | 5.0 | -11.7 | 10.6 | 77.7*
CO[C@H]1CN(C)C(=O)c2cc(NC(=O)C3CC3)ccc2OC[C@H](C)N(C(=O)CN2CCOCC2)C[C@H]1C | x | x | -2.5 | x | 4.6[16.7 µM] | x
CC1CCC(C(C)C)C(OC(=O)Cn2c(-c3ccccc3)[n+](C)c3ccccc32)C1 (stereo not given) | 34.9 | 33.7 | 2.0 | 19.1 | 69.0* | -33.6
COc1ccc(CN(C)C[C@@H]2Oc3c(NS(=O)(=O)c4ccc(Cl)cc4)cccc3C(=O)N([C@@H](C)CO)C[C@H]2C)cc1 | x | x | 3.2 | x | x | x
FC(F)(F)c1cnc(NNC(=S)Nc2ccc(Cl)cc2)c(Cl)c1 | 2.0 | -44.5 | x | 1.5 | 55.0* | 44.5
COc1ccc(NC(=O)c2ccccc2OCc2ccc(F)cc2)c(OC)c1 | 0.2 | -94.2 | 1.2 | -1.1 | -1.2 | 94.2*
C[C@H](CO)N1C[C@H](C)[C@H](CN(C)S(=O)(=O)c2ccccc2)Oc2ccc(NS(=O)(=O)c3ccc(F)cc3)cc2CC1=O | x | x | -1.7 | x | 57.6*[16.7 µM] | x
COc1ccc(-c2noc(N3CCC(C(=O)N4CCN(c5ccccn5)CC4)CC3)n2)cc1 | 6.3 | -68.7 | 1.4 | x | 62.8* | 68.7
CC(C)NC(=O)N[C@H]1C=C[C@H](CC(=O)NCCN2CCCC2)O[C@H]1CO | x | x | -0.1 | x | -2.4[16.7 µM] | x
CCOC1=C2[C@H](c3ccccc3)N(S(=O)(=O)c3ccc(C)cc3)[C@H](C(C)C)[C@H]2C(C#N)(C#N)C(C#N)(C#N)C1 | x | x | x | x | 107.0* | x
COCC(=O)Nc1ccc2c(c1)C(=O)N(C)C[C@H](OC)[C@@H](C)CN(C(=O)c1ccccc1)[C@@H](C)CO2 | x | x | 0.7 | x | -7.3[16.7 µM] | x
COc1ccc(/C(C)=N/Nc2ncc(Cl)cc2Cl)c(O)c1 | -2.9 | -106.1 | x | -1.1 | x | 106.2*
Cc1noc(C)c1NC(=O)N(C)C[C@H]1OCCCC[C@@H](C)Oc2ccc(NS(=O)(=O)c3ccc(Cl)cc3)cc2C(=O)N([C@@H](C)CO)C[C@@H]1C | x | x | -2.2 | x | -74.9[16.7 µM] | x
C=CCN(c1ccccc1)S(=O)(=O)c1cccc(C(=O)O)c1 | 8.1 | 12.8 | -6.6 | 2.1 | x | -12.8
O=C(Nc1ccc(Cl)cc1)N[C@@H]1CC[C@@H](CCn2cc(-c3ccccc3F)nn2)O[C@H]1CO | x | x | -1.3 | x | -1.1[16.7 µM] | x
SMILES | Rtt109 Vps75 | SR-BI DiI-HDL act | PglD inh | Glyco luc inh | HIV Env fusion | SR-BI DiI inh
C[C@@H]1CN([C@@H](C)CO)C(=O)Cc2cc(NC(=O)NC3CCCCC3)ccc2O[C@H]1CN(C)S(C)(=O)=O | x | x | 7.4 | x | x | x
COc1cccc(NC(=O)C[C@@H]2CC[C@H]3[C@H](COc4ccc(NC(=O)C5CCOCC5)cc4C(=O)N3C)O2)c1 | x | x | x | x | -2.0[16.7 µM] | x
COc1ccc(Cl)cc1NC(=O)C1CCN(C(=O)C2CC(=O)N(c3ccc(C)cc3)C2)CC1 (stereo not given) | 15.6 | -89.4 | 4.3 | 3.0 | 7.9 | 89.3*
O=C(CCN1CCCCC1)N[C@@H]1CC[C@H](CCn2cc(-c3ccccc3)nn2)O[C@@H]1CO | x | x | 2.8 | x | -8.3[16.7 µM] | x
CCOC(=O)c1c(C)[nH]c(C(=O)COC(=O)c2ccc(N3CCCC3=O)cc2)c1C | -2.6 | 62.8* | x | 3.4 | -39.8 | -62.8
CC1Sc2ccccc2N(CC(=O)N(C(C)C)C(C)C)C1=O (stereo not given) | 51.0* | -3.8 | -1.2 | 1.5 | x | 3.8
CCN(CC)CCN1C(=O)c2cccc3cc(N)cc(c23)C1=O | 5.0 | -14.3 | 1.9 | 59.6* | -99.1 | 14.3
Cc1noc(C)c1NC(=O)N(C)C[C@H]1Oc2ccc(NC(=O)CCCCCC(=O)Nc3ccccc3N)cc2CC(=O)N([C@@H](C)CO)C[C@@H]1C | x | x | 0.9 | x | -0.5[16.7 µM] | x
CCOc1ccc(NC(=S)NN2C(C)CCCC2C)cc1 (stereo not given) | 2.9 | 11.1 | 2.1 | 0.0 | -7.6 | -11.1
O=c1[nH]c(CSc2nc(-c3ccccc3)cs2)nc2ccccc12 | -0.6 | 22.0 | x | 0.5 | 14.9 | -22.0
O=C(Cc1ccncc1)N[C@H]1CC[C@H](CCn2cc(-c3ccccc3F)nn2)O[C@H]1CO | x | x | 0.1 | x | 27.2[16.7 µM] | x
C[C@H]1CN([C@@H](C)CO)C(=O)c2cc(-c3ccc(C#N)cc3)cnc2O[C@H]1CN(C)Cc1cncnc1 | x | x | x | x | -15.5[16.7 µM] | x
C=CS(=O)(=O)N(Cc1ccccc1)[C@H](CO)CC(C)C | 3.5 | -2.7 | -108.9 | -1.8 | -2.2 | 2.7
CC(=O)c1cccc(NC(=S)NCCc2ccc(Cl)cc2)c1 | 6.5 | -76.2 | 2.5 | -2.6 | 8.4 | 76.2*
C[C@@H]1CN([C@H](C)CO)C(=O)c2cccc(NC(=O)Nc3ccc4c(c3)OCO4)c2O[C@@H]1CN(C)C(=O)Nc1ccccc1 | x | x | 0.4 | x | -16.7[16.7 µM] | x

Compound activity (PubChem)
